Source: ChEMBL document CHEMBL1147862, “Studies on synthesis and pharmacological activities of 3,6-disubstituted-1,2,4-triazolo[3,4-b]-1,3,4-thiadiazoles and their dihydro analogues” (2007)

How the values were obtained:
Format in all cases: functional
[1] = system: Candida albicans; experiment: Antifungal activity against Candida albicans at 30 ug/ml by paper disc method; conditions: read-out: IZ
[2] = system: Staphylococcus aureus; experiment: Antibacterial activity against Staphylococcus aureus at 20 ug/ml by agar plate diffusion technique; conditions: read-out: IZ
[3] = system: Aspergillus niger; experiment: Antifungal activity against Aspergillus niger at 30 ug/ml by paper disc method; conditions: read-out: IZ
[4] = system: Rattus norvegicus; experiment: Antiinflammatory activity in Wistar Albino rat assessed as inhibition of carrageenan-induced paw oedema at 20 mg/kg after 4 hrs relative to control
Summary of the method: (§1)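 Wistar albino rats, 150–200 g, six per group, dosed orally with a 20 mg/kg suspension; control gets 0.1 ml 1% gum acacia. After 30 min, 0.1 ml 1% carrageenan in saline is injected subplantar into the right hind paw. Paw volume is read by plethysmograph at 0–4 h. Inhibition = 100(1 − Vtest/Vcontrol) on mean volume increase.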

[5] = system: Pseudomonas aeruginosa; experiment: Antibacterial activity against Pseudomonas aeruginosa at 30 ug/ml by agar plate diffusion technique; conditions: read-out: IZ
[6] = system: Escherichia coli; experiment: Antibacterial activity against Escherichia coli at 10 ug/ml by agar plate diffusion technique; conditions: read-out: IZ
[7] = system: Mus musculus; experiment: Analgesic activity in Swiss mouse assessed as increase in reaction time at 20 mg/kg, po after 60 mins by Eddy's hot plate technique
Summary of the method: (§2)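 Swiss mice of either sex, 25–35 g, placed one at a time on a hot plate held at 55 °C. End point is paw licking or jumping, whichever comes first, with a 15 s cut-off to avoid paw injury. Reaction time is recorded and reported as percent increase in reaction time.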

[8] = system: Aspergillus niger; experiment: Antifungal activity against Aspergillus niger at 10 ug/ml by paper disc method; conditions: read-out: IZ
[9] = system: Escherichia coli; experiment: Antibacterial activity against Escherichia coli at 30 ug/ml by agar plate diffusion technique; conditions: read-out: IZ
[10] = system: Rattus norvegicus; experiment: Antiinflammatory activity in Wistar Albino rat assessed as inhibition of carrageenan-induced paw oedema at 20 mg/kg after 2 hrs relative to control; summary of the method: as §1
[11] = system: Mus musculus; experiment: Analgesic activity in Swiss mouse assessed as increase in reaction time at 20 mg/kg, po after 90 mins by Eddy's hot plate technique; summary of the method: as §2
[12] = system: Candida albicans; experiment: Antifungal activity against Candida albicans at 20 ug/ml by paper disc method; conditions: read-out: IZ
[13] = system: Staphylococcus aureus; experiment: Antibacterial activity against Staphylococcus aureus at 30 ug/ml by agar plate diffusion technique; conditions: read-out: IZ
[14] = system: Pseudomonas aeruginosa; experiment: Antibacterial activity against Pseudomonas aeruginosa at 20 ug/ml by agar plate diffusion technique; conditions: read-out: IZ
[15] = system: Bacillus subtilis; experiment: Antibacterial activity against Bacillus subtilis at 20 ug/ml by agar plate diffusion technique; conditions: read-out: IZ
[16] = system: Rattus norvegicus; experiment: Antiinflammatory activity in Wistar Albino rat assessed as inhibition of carrageenan-induced paw oedema at 20 mg/kg after 1 hr relative to control; summary of the method: as §1
[17] = system: Bacillus subtilis; experiment: Antibacterial activity against Bacillus subtilis at 10 ug/ml by agar plate diffusion technique; conditions: read-out: IZ
[18] = system: Pseudomonas aeruginosa; experiment: Antibacterial activity against Pseudomonas aeruginosa at 10 ug/ml by agar plate diffusion technique; conditions: read-out: IZ
[19] = system: Bacillus subtilis; experiment: Antibacterial activity against Bacillus subtilis at 30 ug/ml by agar plate diffusion technique; conditions: read-out: IZ
[20] = system: Staphylococcus aureus; experiment: Antibacterial activity against Staphylococcus aureus at 10 ug/ml by agar plate diffusion technique; conditions: read-out: IZ
[21] = system: Candida albicans; experiment: Antifungal activity against Candida albicans at 10 ug/ml by paper disc method; conditions: read-out: IZ
[22] = system: Aspergillus niger; experiment: Antifungal activity against Aspergillus niger at 20 ug/ml by paper disc method; conditions: read-out: IZ
[23] = system: Mus musculus; experiment: Analgesic activity in Swiss mouse assessed as increase in reaction time at 20 mg/kg, po after 30 mins by Eddy's hot plate technique; summary of the method: as §2
[24] = system: Escherichia coli; experiment: Antibacterial activity against Escherichia coli at 20 ug/ml by agar plate diffusion technique; conditions: read-out: IZ
[25] = system: Rattus norvegicus; experiment: Antiinflammatory activity in Wistar Albino rat assessed as inhibition of carrageenan-induced paw oedema at 20 mg/kg after 3 hrs relative to control; summary of the method: as §1

| Structure (SMILES) | zone of inhibition at 30 µg/mL [1] [mm] | zone of inhibition at 20 µg/mL [2] [mm] | zone of inhibition at 30 µg/mL [3] [mm] | inhibition in vivo at 20 mg/kg [4] [%] | zone of inhibition at 30 µg/mL [5] [mm] | zone of inhibition at 10 µg/mL [6] [mm] | Activity [7] [%] | zone of inhibition at 10 µg/mL [8] [mm] | zone of inhibition at 30 µg/mL [9] [mm] | inhibition in vivo at 20 mg/kg [10] [%] | Activity [11] [%] | zone of inhibition at 20 µg/mL [12] [mm] | zone of inhibition at 30 µg/mL [13] [mm] | zone of inhibition at 20 µg/mL [14] [mm] | zone of inhibition at 20 µg/mL [15] [mm] | inhibition in vivo at 20 mg/kg [16] [%] | zone of inhibition at 10 µg/mL [17] [mm] | zone of inhibition at 10 µg/mL [18] [mm] | zone of inhibition at 30 µg/mL [19] [mm] | zone of inhibition at 10 µg/mL [20] [mm] | other results |
| --- | --- | --- | --- | --- | --- | --- | --- | --- | --- | --- | --- | --- | --- | --- | --- | --- | --- | --- | --- | --- | --- |
| Cc1occc1-c1nnc2n1NC(c1ccco1)S2 (stereo not given) | 14.8 | 12.3 | 14.2 | 25.9 | 17.7 | 4.82 | 15.18 | 5.21 | 15.2 | 21.6 | 26.14 | 11 | 13.3 | 12.3 | 10.7 | 16.4 | 5.33 | 6.67 | 11.3 | 6.67 | zone of inhibition at 10 µg/mL [21]: 5.41 mm; zone of inhibition at 20 µg/mL [22]: 8.12 mm; Activity [23]: 5.68%; zone of inhibition at 20 µg/mL [24]: 8.04 mm; inhibition in vivo at 20 mg/kg [25]: 24.1% |
| COc1ccc(Cl)c(-c2nnc3sc(Cc4c[nH]c5ccccc45)nn23)c1 | 12.5 | 7.59 | 12.9 | 34.7 | 12.2 | 4.78 | 28.32 | 5.1 | 12.4 | 16.5 | 34.24 | 9.48 | 12.6 | 8.16 | 7.6 | 8.8 | 4.33 | 4.12 | 12.3 | 4.8 | zone of inhibition at 10 µg/mL [21]: 5.86 mm; zone of inhibition at 20 µg/mL [22]: 10.1 mm; Activity [23]: 19.48%; zone of inhibition at 20 µg/mL [24]: 8.12 mm; inhibition in vivo at 20 mg/kg [25]: 21.4% |
| COc1ccc(Cl)c(-c2nnc3sc(-c4cc(O)nc(O)c4)nn23)c1 | 15 | 8.82 | 13.6 | 23.4 | 13.3 | 4.18 | 15.18 | 4.82 | 13.2 | 14.2 | 26.14 | 7.15 | 13.7 | 9.06 | 8.38 | 8.35 | 4.7 | 4.84 | 13.8 | 4.57 | zone of inhibition at 10 µg/mL [21]: 4.14 mm; zone of inhibition at 20 µg/mL [22]: 8.06 mm; Activity [23]: 5.68%; zone of inhibition at 20 µg/mL [24]: 8 mm; inhibition in vivo at 20 mg/kg [25]: 21% |
| COc1ccc(Cc2nnc3sc(-c4ccnc5ccccc45)nn23)cc1OC | 17.8 | 12.6 | 18 | 24.8 | 18.2 | 7.85 | 16.8 | 6.32 | 18.6 | 17.1 | 21.96 | 13.7 | 18.3 | 14.1 | 13.3 | 14.6 | 7.4 | 7.7 | 18.7 | 6.96 | zone of inhibition at 10 µg/mL [21]: 6.14 mm; zone of inhibition at 20 µg/mL [22]: 13 mm; Activity [23]: 7.55%; zone of inhibition at 20 µg/mL [24]: 14.4 mm; inhibition in vivo at 20 mg/kg [25]: 19.1% |
